# Laboratory results reported in ChEMBL document CHEMBL4145611, “Discovery of Marinoquinolines as Potent and Fast-Acting Plasmodium falciparum Inhibitors with in Vivo Activity” (J Med Chem, 2018).
# Activity calls are given as the source filed them. No cut-off for these calls is given here.
# How the values were obtained:
# Plasmodium berghei [1] = test: Antiplasmodial activity against Plasmodium berghei NK65 infected in Swiss mouse assessed as reduction in parasitemia at 20 mg/kg, ip administered for 3 consecutive days post infection measured on day 7 post infection relative to control; type: functional; set-up: scale not given: the % may be the effect or the level left
# How it was run: (§1)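 P. berghei NK65 suppressive test: adult Swiss outbred mice (20±2 g) inoculated ip with 1×10^5 infected red cells, randomized to groups, dosed daily for three days by oral gavage or ip injection with test compound at 50 mg/kg in 3% (v/v) DMSO; CQ 20 mg/kg and vehicle groups in parallel. Giemsa-stained tail-blood smears on days 5, 7, 9; inhibition = [(C−T)/C]×100 versus untreated control.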
# HepG2 = test: Cytotoxicity against human HepG2 cells assessed as reduction in cell viability after 24 hrs by MTT assay; type: cell-based; conditions: HepG2, 24 h
# How it was run: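 HepG2 cells in RPMI-1640 with 10% heat-inactivated serum, seeded 5×10^3 per well, allowed to adhere 18 h at 37 °C, then exposed to compound (400–6.2 µM) for 24 h at 37 °C, 5% CO2. MTT (5 mg/mL) for 3 h, formazan dissolved in DMSO, absorbance 570 nm with 630 nm background; viability as percent of untreated control.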
# Plasmodium falciparum [2] = test: Plasmodicidal activity against Plasmodium falciparum 3D7A infected in erythrocytes assessed as parasite survival at 10 times IC50 pre-incubated for 48 hrs followed by compound washout and measured after 24 hrs by […] incorporation assay (reference value: 100%); type: functional
# Plasmodium berghei [3] = test: Antiplasmodial activity against Plasmodium berghei NK65 infected in Swiss mouse assessed as reduction in parasitemia at 20 mg/kg, po administered via gavage for 3 consecutive days post infection measured on day 7 post infection relative to control; type: functional; set-up: scale not given: the % may be the effect or the level left; how it was run: as §1
# Plasmodium berghei [4] = test: Antiplasmodial activity against Plasmodium berghei NK65 infected in Swiss mouse assessed as assessed as mouse survival at 20 mg/kg, ip administered for 3 consecutive days post infection measured on day 9 post infection (reference value: 19 +/- 5 days); type: functional
# Plasmodium berghei [5] = test: Antiplasmodial activity against Plasmodium berghei NK65 infected in Swiss mouse assessed as assessed as mouse survival at 20 mg/kg, po administered via gavage for 3 consecutive days post infection measured on day 9 post infection (reference value: 19 +/- 5 days); type: functional
# Plasmodium berghei [6] = test: Antiplasmodial activity against Plasmodium berghei NK65 infected in Swiss mouse assessed as reduction in parasitemia at 20 mg/kg, ip administered for 3 consecutive days post infection measured on day 5 post infection relative to control; type: functional; set-up: scale not given: the % may be the effect or the level left; how it was run: as §1
# Plasmodium berghei [7] = test: Antiplasmodial activity against Plasmodium berghei NK65 infected in Swiss mouse assessed as reduction in parasitemia at 20 mg/kg, po administered via gavage for 3 consecutive days post infection measured on day 9 post infection relative to control; type: functional; set-up: scale not given: the % may be the effect or the level left; how it was run: as §1
# Plasmodium falciparum [8] = test: Plasmodicidal activity against Plasmodium falciparum 3D7A infected in erythrocytes assessed as parasite survival at 10 times IC50 pre-incubated for 24 hrs followed by compound washout and measured after 24 hrs by […] incorporation assay (reference value: 100%); type: functional
# Plasmodium berghei [9] = test: Antiplasmodial activity against Plasmodium berghei NK65 infected in Swiss mouse assessed as reduction in parasitemia at 20 mg/kg, po administered via gavage for 3 consecutive days post infection measured on day 5 post infection relative to control; type: functional; set-up: scale not given: the % may be the effect or the level left; how it was run: as §1
# Plasmodium berghei [10] = test: Antiplasmodial activity against Plasmodium berghei NK65 infected in Swiss mouse assessed as reduction in parasitemia at 20 mg/kg, ip administered for 3 consecutive days post infection measured on day 9 post infection relative to control; type: functional; set-up: scale not given: the % may be the effect or the level left; how it was run: as §1
# Plasmodium falciparum [11] = test: Antiplasmodial activity against chloroquine/pyrimethamine/sulfadoxine-resistant blood parasite forms of Plasmodium falciparum K1 infected in RBC by SYBR green assay; type: functional, organism-based; conditions: K1, Erythrocyte
# How it was run: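 Sorbitol-synchronised K1 culture, mostly rings, at 0.5% parasitemia and 2% hematocrit exposed to serial compound dilutions (0.05% DMSO) in triplicate. Cells lysed with Tris/EDTA/saponin/Triton buffer containing SYBR green I; fluorescence read at 485/535 nm, uninfected erythrocytes as background. IC50 from curve fit versus drug-free growth.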
# Plasmodium berghei [12] = test: Antiplasmodial activity against Plasmodium berghei NK65 infected in Swiss mouse assessed as reduction in parasitemia at 50 mg/kg, po administered via gavage for 3 consecutive days post infection measured on day 7 post infection relative to control; type: functional; set-up: scale not given: the % may be the effect or the level left; how it was run: as §1
# Plasmodium falciparum [13] = test: Antiplasmodial activity against early ring stage of Plasmodium falciparum assessed as decrease in hemozoin accumulation after 32 hrs by UV-Vis spectrophotometry; type: functional, organism-based
# Plasmodium berghei [14] = test: Antiplasmodial activity against Plasmodium berghei NK65 infected in Swiss mouse assessed as reduction in parasitemia at 50 mg/kg, ip administered for 3 consecutive days post infection measured on day 5 post infection relative to control; type: functional; set-up: scale not given: the % may be the effect or the level left; how it was run: as §1
# Plasmodium falciparum [15] = test: Antiplasmodial activity against early ring stage of Plasmodium falciparum assessed as increase in free heme levels after 32 hrs by UV-Vis spectrophotometry; type: functional, organism-based
# Plasmodium berghei [16] = test: Antiplasmodial activity against Plasmodium berghei NK65 infected in Swiss mouse assessed as reduction in parasitemia at 50 mg/kg, ip administered for 3 consecutive days post infection measured on day 7 post infection relative to control; type: functional; set-up: scale not given: the % may be the effect or the level left; how it was run: as §1
# Plasmodium berghei [17] = test: Antiplasmodial activity against liver stage of luciferase-expressing transgenic Plasmodium berghei sporozoites infected in human HepG2 cells administered 18 hrs before infection and measured after 48 hrs by luciferase reporter gene assay; type: functional, organism-based
# How it was run: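 HepG2 cells (3×10^3) plated overnight; compound (10^-4 to 10^-9 M) added 18 h before infection with 1×10^5 freshly isolated luciferase-expressing P. berghei sporozoites from Anopheles stephensi salivary glands; culture 48 h, luciferase activity taken as parasite viability; atovaquone positive control.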
# Plasmodium berghei [18] = test: Antiplasmodial activity against Plasmodium berghei NK65 infected in Swiss mouse assessed as assessed as mouse survival at 50 mg/kg, ip administered via gavage for 3 consecutive days post infection measured on day 9 post infection (reference value: 19 +/- 5 days); type: functional
# Mus musculus [19] = test: Toxicity in Swiss mouse assessed as effect on body weight at 1000 mg/kg, po measured after 30 days; type: organism-based; conditions: in vivo, 720 h
# How it was run: (§2)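 Single 1000 mg/kg dose given to mice by gavage or ip injection, 3 mice per group. Survival and body weight followed against untreated controls over 30 days of observation.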
# Plasmodium falciparum [20] = test: Antiplasmodial activity against chloroquine-sensitive trophozoite form of Plasmodium falciparum 3D7 infected in RBC after 72 hrs by SYBR green assay; type: functional, organism-based; conditions: 3D7, Erythrocyte
# How it was run: (§3)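 Sorbitol-synchronized 3D7 cultures of each stage (or asynchronous) diluted to 0.5% parasitemia, 2% hematocrit, exposed to graded compound concentrations (0.05% DMSO) for 72 h in triplicate. Read-out: lysis buffer (20 mM Tris pH 7.5, 5 mM EDTA, 0.008% saponin, 0.08% Triton X-100) with SYBR green I 1:20000, fluorescence 485/535 nm, uninfected erythrocytes as background; IC50 by curve fitting versus drug-free growth.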
# Plasmodium berghei [21] = test: Antiplasmodial activity against Plasmodium berghei NK65 infected in Swiss mouse assessed as reduction in parasitemia at 50 mg/kg, po administered via gavage for 3 consecutive days post infection measured on day 5 post infection relative to control; type: functional; set-up: scale not given: the % may be the effect or the level left; how it was run: as §1
# Plasmodium berghei [22] = test: Antiplasmodial activity against Plasmodium berghei NK65 infected in Swiss mouse assessed as reduction in parasitemia at 50 mg/kg, po administered via gavage for 3 consecutive days post infection measured on day 9 post infection relative to control; type: functional; set-up: scale not given: the % may be the effect or the level left; how it was run: as §1
# Plasmodium falciparum [23] = test: Antiplasmodial activity against Plasmodium falciparum assessed as fractional inhibitory concentration index at IC50 concentration in presence of artesunate by isobologram plot analysis
# Plasmodium berghei [24] = test: Antiplasmodial activity against Plasmodium berghei NK65 infected in Swiss mouse assessed as reduction in parasitemia at 50 mg/kg, ip administered for 3 consecutive days post infection measured on day 9 post infection relative to control; type: functional; set-up: scale not given: the % may be the effect or the level left; how it was run: as §1
# Plasmodium falciparum [25] = test: (§4) Antiplasmodial activity against of female Plasmodium falciparum NF54 gametocytes assessed as inhibition of xanthurenic acid-stimulated gamete formation at 1 uM preincubated for 24 to 48 hrs followed by xanthurenic acid stimulation and measured after 20 mins by automated time-lapse microscopy relative to control; type: functional
# How it was run: (§5)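 Mature NF54 gametocytes exposed to 1 µM compound (DMSO ≤0.25%) for 24 or 48 h, then activated by cooling 37→26 °C with 2.5 µM xanthurenic acid. Male: exflagellation by automated time-lapse microscopy at 20 min, three readings per well. Female: after 24 h at 26 °C, Cy3 anti-Pfs25 staining, four fields counted. Inhibition versus DMSO and 20 µM Gentian Violet controls; four independent repeats.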
# Plasmodium falciparum [26] = test: as §4, with “male” for “female”; type: functional; how it was run: as §5
# Mus musculus [27] = test: Toxicity in Swiss mouse assessed as effect on body weight at 1000 mg/kg, ip measured after 30 days; type: organism-based; conditions: in vivo, 720 h; how it was run: as §2
# Plasmodium berghei [28] = test: Antiplasmodial activity against Plasmodium berghei NK65 infected in Swiss mouse assessed as mouse survival at 50 mg/kg, po administered for 3 consecutive days post infection measured on day 9 post infection (reference value: 19 +/- 5 days); type: functional
# Plasmodium falciparum [29] = test: Antiplasmodial activity against chloroquine-sensitive ring form of Plasmodium falciparum 3D7 infected in RBC after 72 hrs by SYBR green assay; type: functional, organism-based; conditions: 3D7, Erythrocyte; how it was run: as §3
# Plasmodium falciparum [30] = test: Antiplasmodial activity against chloroquine-sensitive blood parasite forms of Plasmodium falciparum 3D7 infected in RBC by SYBR green assay; type: functional, organism-based; conditions: 3D7, Erythrocyte
# How it was run: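 3D7 blood-stage cultures, sorbitol-synchronized twice beforehand, used at 5-10% parasitemia with >80% rings, diluted to 0.5% parasitemia and 2% hematocrit with graded compound (0.05% DMSO), triplicate; artesunate and chloroquine controls. SYBR green I lysis-buffer fluorescence at 485/535 nm; IC50 from curve fit relative to drug-free medium.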
# Plasmodium falciparum [31] = test: Antiplasmodial activity against chloroquine-sensitive asynchronous form of Plasmodium falciparum 3D7 infected in RBC after 72 hrs by SYBR green assay; type: functional, organism-based; conditions: 3D7, Erythrocyte; how it was run: as §3
# Plasmodium falciparum [32] = test: Antiplasmodial activity against early ring stage form of Plasmodium falciparum assessed as induction of alterations in parasite morphology at 10 times IC50 concentration after 8 to 16 hrs by microscopic analysis; type: functional, organism-based
# Mus musculus [33] = test: Toxicity in Swiss mouse assessed as survival at 1000 mg/kg, po measured up to 30 days; type: organism-based; conditions: in vivo, 720 h; how it was run: as §2
# Plasmodium falciparum [34] = test: Antiplasmodial activity against chloroquine-sensitive schizont form of Plasmodium falciparum 3D7 infected in RBC after 72 hrs by SYBR green assay; type: functional, organism-based; conditions: 3D7, Erythrocyte; how it was run: as §3
# Mus musculus [35] = test: Toxicity in Swiss mouse assessed as survival at 1000 mg/kg, ip measured up to 30 days; type: organism-based; conditions: in vivo, 720 h; how it was run: as §2
structure (smiles),measurement,setting,value
CCN(CC)CCCC(C)Nc1ccnc2cc(Cl)ccc12 (centres undefined) [CHLOROQUINE],Activity,Plasmodium berghei [1],100%
same,EC50,HepG2,384000 nM
same,Survival,Plasmodium falciparum [2],8%
same,Activity,Plasmodium berghei [3],100%
same,Survival,Plasmodium berghei [4],>30 days
same,Survival,Plasmodium berghei [5],>30 days
same,Activity,Plasmodium berghei [6],100%
same,Activity,Plasmodium berghei [7],100%
same,Survival,Plasmodium falciparum [8],16%
same,Activity,Plasmodium berghei [9],100%
same,Activity,Plasmodium berghei [10],100%
COc1ccc2c(c1)nc(-c1ccc(NC(=O)OC(C)(C)C)cc1)c1[nH]ccc12,IC50,Plasmodium falciparum [11],41 nM
same,Activity,Plasmodium berghei [12],54%
same,Activity,Plasmodium falciparum [13],Dose-dependent effect
same,Activity,Plasmodium berghei [14],61%
same,Activity,Plasmodium falciparum [15],Dose-dependent effect
same,Activity,Plasmodium berghei [16],34%
same,IC50,Plasmodium berghei [17],76 nM
same,Survival,Plasmodium berghei [18],24 days
same,Activity,Mus musculus [19],Non-Toxic
same,IC50,Plasmodium falciparum [20],50 nM
same,Activity,Plasmodium berghei [21],62%
same,Survival,Plasmodium falciparum [2],6%
same,Activity,Plasmodium berghei [22],55%
same,FIC,Plasmodium falciparum [23],1
same,Activity,Plasmodium berghei [24],58%
same,inhibition at 1 µM,Plasmodium falciparum [25],2%
same,Survival,Plasmodium falciparum [8],14%
same,inhibition at 1 µM,Plasmodium falciparum [26],7%
same,Activity,Mus musculus [27],Non-Toxic
same,Survival,Plasmodium berghei [28],25 days
same,IC50,Plasmodium falciparum [29],39 nM
same,IC50,Plasmodium falciparum [30]; read-out: IC50,39 nM
same,IC50,Plasmodium falciparum [30]; read-out: pIC50 (converted),39.8 nM
same,IC50,Plasmodium falciparum [31],33 nM
same,Activity,Plasmodium falciparum [32],Active
same,Activity,Mus musculus [33],Non-Toxic
same,IC50,Plasmodium falciparum [34],28 nM
same,Activity,Mus musculus [35],Non-Toxic
